H9c2 protect – myocardial damage modulation in H9c2 cells; protection from H2O2 cell death, % at 20 µM; H9c2 cardiomyocytes, H2O2 injury protection, ATPLite, 2 h; 360,000 tested, 0.63% active;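 active means compounds giving at least 50% protection of heart cells from peroxide-induced death in the single-dose screen, raw or plate-pattern-corrected value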
NR3A LBD binder – modulators (binders) of human NR3A ligand-binding domain; NR3A LBD differential scanning fluorimetry, Tm shift; 0% = protein alone, 100% = glycine-bound protein; 340,000 tested, 2.5% active; Tm shift relative to glycine control, % at 25 µM;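 active means melting temperature shift of at least 10% of the positive control shift, at one fixed dose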
Arrestin-AP2 inh – human beta-arrestin and AP2 interaction inhibition | inhibition, % at 10 µM | 340,000 tested, 0.31% active | AID 504490 | FITC-arrestin peptide / GST-AP2 beads, flow cytometry; AP2 beta2 appendage carries R879A mutation;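 active means inhibition above a set limit, near 3 SD of compounds lacking own fluorescence, cut at about 54% in these data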
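System: GST-AP2 R879A glutathione beads; medium: PBS, Tween 20 0.05%, BSA 0.1%; reagent: fluorescein-tagged arrestin peptide at 50 nM final; schedule: pre-incubation 12 min, peptide binding 1 h, room temperature; detection: flow cytometry, FL1 (488/535 nm); read-out: inhibition as reduced fluorescein signal on beads, percent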
iPSC survival up – enhancers of human iPSC single-cell survival. hiPSC single-cell survival, ATPlite luminescence; 100% = ROCK inhibitor wells, 0% = DMSO. survival enhancement, % at 20 µM. 360,000 tested, 0.044% active. AID 602274; in the data active means survival enhancement above about 18%;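 further: cells exposed to compounds for 16 hours before the ATP read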
FAS-TE inh – inhibitors of human fatty acid synthase thioesterase domain; P49327; recombinant FAS-TE, OMFH fluorogenic substrate, fluorescence endpoint; inhibition, % at 15 µM; 360,000 tested, 0.67% active;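 active means compounds whose normalised, plate-corrected inhibition of enzyme fluorescence in the single-dose primary screen is 50% or more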
Target sequence (P49327 whole entry, looked up, the tested form may be a part): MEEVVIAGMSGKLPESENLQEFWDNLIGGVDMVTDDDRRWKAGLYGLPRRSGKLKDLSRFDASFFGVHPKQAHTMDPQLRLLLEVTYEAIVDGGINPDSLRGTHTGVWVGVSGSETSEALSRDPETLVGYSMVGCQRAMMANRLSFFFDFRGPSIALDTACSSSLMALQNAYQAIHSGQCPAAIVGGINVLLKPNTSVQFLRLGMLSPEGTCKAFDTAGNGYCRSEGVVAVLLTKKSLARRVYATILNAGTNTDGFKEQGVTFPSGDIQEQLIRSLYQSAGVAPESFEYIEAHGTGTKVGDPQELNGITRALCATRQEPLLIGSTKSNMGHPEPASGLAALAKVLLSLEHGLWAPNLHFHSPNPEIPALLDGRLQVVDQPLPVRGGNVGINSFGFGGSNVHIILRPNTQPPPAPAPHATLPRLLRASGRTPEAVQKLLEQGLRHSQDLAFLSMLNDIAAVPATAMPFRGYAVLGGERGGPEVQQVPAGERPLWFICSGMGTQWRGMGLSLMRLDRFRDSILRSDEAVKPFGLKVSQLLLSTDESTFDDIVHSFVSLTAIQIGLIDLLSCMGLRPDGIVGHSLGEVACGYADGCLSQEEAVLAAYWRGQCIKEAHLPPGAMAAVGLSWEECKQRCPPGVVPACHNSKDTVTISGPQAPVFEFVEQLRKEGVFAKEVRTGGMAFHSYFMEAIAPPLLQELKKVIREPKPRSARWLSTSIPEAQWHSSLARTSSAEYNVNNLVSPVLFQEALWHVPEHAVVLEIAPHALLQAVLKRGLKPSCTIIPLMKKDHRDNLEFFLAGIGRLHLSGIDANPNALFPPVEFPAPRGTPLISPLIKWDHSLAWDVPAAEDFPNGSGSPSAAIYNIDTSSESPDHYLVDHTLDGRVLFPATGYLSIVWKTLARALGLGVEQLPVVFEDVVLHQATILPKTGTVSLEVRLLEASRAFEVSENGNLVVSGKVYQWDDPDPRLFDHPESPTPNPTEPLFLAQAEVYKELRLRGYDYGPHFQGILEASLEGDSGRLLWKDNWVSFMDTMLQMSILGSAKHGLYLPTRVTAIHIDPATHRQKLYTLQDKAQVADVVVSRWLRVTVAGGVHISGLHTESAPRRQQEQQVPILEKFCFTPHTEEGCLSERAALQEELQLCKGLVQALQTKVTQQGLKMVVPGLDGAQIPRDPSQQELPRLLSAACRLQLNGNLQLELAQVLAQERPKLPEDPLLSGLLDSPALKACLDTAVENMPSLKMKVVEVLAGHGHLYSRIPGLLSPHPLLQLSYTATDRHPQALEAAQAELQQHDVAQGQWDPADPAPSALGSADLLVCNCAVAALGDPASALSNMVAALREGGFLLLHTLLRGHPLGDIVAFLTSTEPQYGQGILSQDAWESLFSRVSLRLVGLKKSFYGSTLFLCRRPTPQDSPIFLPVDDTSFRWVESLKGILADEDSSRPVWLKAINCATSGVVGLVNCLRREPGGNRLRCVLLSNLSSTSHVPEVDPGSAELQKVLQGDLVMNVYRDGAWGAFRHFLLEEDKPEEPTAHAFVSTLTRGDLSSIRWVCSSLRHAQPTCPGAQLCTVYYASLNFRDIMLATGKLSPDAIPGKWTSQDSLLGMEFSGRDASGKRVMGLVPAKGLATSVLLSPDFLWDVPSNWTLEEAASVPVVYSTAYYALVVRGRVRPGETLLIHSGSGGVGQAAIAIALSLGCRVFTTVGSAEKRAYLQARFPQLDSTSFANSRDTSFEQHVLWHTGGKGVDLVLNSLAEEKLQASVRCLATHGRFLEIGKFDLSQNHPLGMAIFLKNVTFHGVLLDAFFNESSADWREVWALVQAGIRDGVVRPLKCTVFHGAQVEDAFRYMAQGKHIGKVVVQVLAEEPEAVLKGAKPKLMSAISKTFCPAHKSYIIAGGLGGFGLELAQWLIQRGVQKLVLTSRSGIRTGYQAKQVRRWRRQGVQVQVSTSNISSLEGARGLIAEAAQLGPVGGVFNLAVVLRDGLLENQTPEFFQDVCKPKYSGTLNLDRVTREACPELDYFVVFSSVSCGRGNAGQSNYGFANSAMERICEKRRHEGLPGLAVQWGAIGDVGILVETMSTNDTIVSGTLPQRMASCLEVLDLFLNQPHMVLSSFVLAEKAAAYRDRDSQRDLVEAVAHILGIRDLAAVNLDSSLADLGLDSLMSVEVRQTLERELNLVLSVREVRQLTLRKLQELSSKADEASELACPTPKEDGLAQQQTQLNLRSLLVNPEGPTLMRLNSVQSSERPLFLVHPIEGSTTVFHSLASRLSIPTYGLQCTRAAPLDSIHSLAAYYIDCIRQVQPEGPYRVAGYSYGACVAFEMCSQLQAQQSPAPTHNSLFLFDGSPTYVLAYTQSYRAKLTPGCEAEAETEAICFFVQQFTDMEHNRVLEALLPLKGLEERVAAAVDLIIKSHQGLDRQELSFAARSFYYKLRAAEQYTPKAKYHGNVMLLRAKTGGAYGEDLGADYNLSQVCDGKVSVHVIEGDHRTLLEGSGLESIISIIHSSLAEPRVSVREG
SENP1 inh – SENP1 (human) catalytic domain inhibition. 360,000 tested, 0.21% active. inhibition, % at 10 µM. recombinant SENP1 catalytic domain, CyPet-SUMO1-YPet FRET cleavage;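 active means inhibition at least 30% at 10 µM, raw YFP signal under a set limit, fluorescence ratio 0.5 to 1.5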
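Material – human SENP1 catalytic domain · Input – SENP1 enzyme, 20 pM final · Compound dosing – single concentration of 10 µM compound, 0.5% DMSO final · Timing – enzyme reaction for 50 min at room temperature, dark · Measured by – FRET fluorescence in CFP and YFP emission channels · Control set – no-enzyme wells low, DMSO-plus-enzyme wells high control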
Of the large screens only hits and unclear results are named; the others gave an inactive call. This is a sample that favours compounds with a hit; in the whole collection about 4% have one here.

Cc1cccc(NCC(=O)N/N=C\c2c[nH]c3ccccc23)c1	NR3A LBD binder 16
Nc1cc2c(cc1Cl)-c1ccc(Cl)cc1C2	NR3A LBD binder 30 (no result: Arrestin-AP2 inh)
CC1=C(C(=O)OCc2ccccc2)C(c2ccc(C)cc2)NC(=O)N1 (centres undefined)	none (no result: NR3A LBD binder, Arrestin-AP2 inh)
COc1ccc(/C=C/C(=O)OCC(=O)N2c3ccccc3CC2C)c(OC)c1 (centres undefined)	none (no result: NR3A LBD binder, Arrestin-AP2 inh)
S=C(NCc1ccccc1)NCc1ccc(CNC(=S)NCc2ccccc2)cc1	NR3A LBD binder 19.9
O=C(O)c1ccccc1NSc1ccccc1[N+](=O)[O-]	none
Cc1cccn2cc(-c3cccc(NC(=O)c4cccs4)c3)nc12	NR3A LBD binder 23
Brc1ccc(-c2noc(C3CCCCC3)n2)cc1	NR3A LBD binder 14
Nc1ccccc1N=Nc1ccccc1N	NR3A LBD binder 23
Oc1ccc(/C=N/N2CCCCC2)c(O)c1O	SENP1 inh 38 (no result: NR3A LBD binder)
CCNC(=O)C1CCCN(C(=O)c2ccc3c(c2)OCO3)CC1 (centres undefined)	none (no result: NR3A LBD binder, Arrestin-AP2 inh)
Cc1cc(NC(=O)COC(=O)Cn2[nH]c(=O)c3ccccc3c2=O)c([N+](=O)[O-])cc1C	H9c2 protect 92.7
N#CCCCSc1nnc(Cc2ccc3c(c2)OCO3)o1	NR3A LBD binder 12
Cc1ccc(S(=O)(=O)Nc2ccc(NC(=O)c3c(F)c(F)c(F)c(F)c3F)cc2)cc1	NR3A LBD binder 15
COc1cccc(-c2csc(NC(=O)Nc3ccccc3)n2)c1	NR3A LBD binder 32
CCn1ccnc1CNC(=O)C1CCC(=O)N(Cc2cccc(C(F)(F)F)c2)C1 (centres undefined)	none
O=C1C=CC(=O)N1CCCCCCCCCCN1C(=O)C=CC1=O	none
Oc1ccc(C=NNC(=S)Nc2ccc(F)cc2)c(O)c1	NR3A LBD binder 27.2
Cc1cn([C@H]2C[C@H](O)[C@@H](CNCc3cccn3-c3nccs3)O2)c(=O)[nH]c1=O	none (no result: NR3A LBD binder, Arrestin-AP2 inh)
O=[N+]([O-])c1ccc(/C=N/Nc2ccc3ccccc3c2)o1	NR3A LBD binder 21, SENP1 inh 38
CC(C)C[C@H]1CN(CCCC[C@@H]2CNC(=O)C(=O)N2CC2CCCCC2)C(=O)C(=O)N1CCc1ccccc1	none (no result: H9c2 protect, NR3A LBD binder, Arrestin-AP2 inh)
CCc1nc2ccc(C(=O)Nc3ccc(NC(C)=O)cc3)cn2c1N(C)CCCc1ccccc1	none (no result: NR3A LBD binder, Arrestin-AP2 inh)
CC1CCc2c(sc(Nc3nc4c(F)cccc4s3)c2C(N)=O)C1 (centres undefined)	NR3A LBD binder 12
O=C1c2cccc3cccc(c23)C(=O)N1/N=C/c1ccc(O)cc1O	NR3A LBD binder 25
O=C(Cn1[nH]c(=O)c2ccccc2c1=O)NC1CCN(Cc2ccccc2)CC1	H9c2 protect 70.5
C=CCn1c(SCC(=O)Nc2cc(C)on2)nc2sc(C)c(C)c2c1=O	NR3A LBD binder 21
Cc1ccc(NC(=C(C#N)C#N)c2ccccc2)cc1	none (no result: NR3A LBD binder, Arrestin-AP2 inh)
COc1cccc(/C=C/C(=O)OCC(=O)c2ccc(C)c(C)c2)c1OC	none
S=C(NCc1ccc(Cl)cc1Cl)Nc1ccccc1	NR3A LBD binder 12.7
Cc1cccc(-n2c(SCC(=O)N3CC(=O)Nc4ccccc43)nc3ccccc3c2=O)c1	none
Fc1ccc(CNC(=S)NCc2ccccc2)cc1	none
CC(=O)Nc1ccc(-c2nc3ccc(NC(C)=O)cc3o2)cc1	NR3A LBD binder 11
Cc1cccc(C(=O)N/N=C/c2ccc(OC3CSC3)cc2)c1	none
COC(=O)c1nc(-c2ccc(C)cc2)[nH]c1C(C)(C)C	none (no result: NR3A LBD binder, Arrestin-AP2 inh)
O=C(c1ccccc1F)N1CCC2CC1c1cc(N3CCCCC3)ccc12 (centres undefined)	none (no result: NR3A LBD binder, Arrestin-AP2 inh)
Cc1ccc(C(=O)OCC(=O)c2c[nH]c3ccccc23)cc1S(=O)(=O)N1CCCCC1	NR3A LBD binder 25
CCCCCCCCCCCCN1[C@@H](CC(=O)O)c2cc(C(F)(F)F)ccc2S1(=O)=O	FAS-TE inh 58
Cn1c(SCC(=O)N2c3ccccc3Sc3ccc(Cl)cc32)nnc1-c1ccco1	NR3A LBD binder 11
Cc1ccc(OCC(=O)N/N=C/c2c[nH]c3ccccc23)c([N+](=O)[O-])c1	NR3A LBD binder 24
O=C(Nc1ccc2oc(-c3ccncc3)nc2c1)c1ccccc1	none
CCC(CC)C(=O)Nc1c(C)n(C)n(-c2ccccc2)c1=O	none
Oc1ccc(/C=C/c2ccc3ccccc3n2)cc1	NR3A LBD binder 19.1
COC(=O)CN1C(=O)C2(OCCCO2)c2ccccc21	none
CCn1c(=O)cc(OCC(=O)Nc2ccccc2C#N)c2ccccc21	H9c2 protect 60
CNC(=O)/C(C#N)=C1/SC(Cc2ccc(F)cc2)C(=O)N1c1ccccc1 (centres undefined)	none
Fc1cccc(-c2cc3nc(-c4ccccc4)cc(N4CCC5(CC4)OCCO5)n3n2)c1	none
O=S(=O)(c1ccccc1F)N1CCN(CC(O)c2ccccc2)CC1 (centres undefined)	none
CC(C)CNC(=O)C1(C)CCCN1C(=O)Cc1cccc2ccccc12 (centres undefined)	none (no result: NR3A LBD binder, Arrestin-AP2 inh)
O=S1(=O)CC(N2CCN(c3ccccn3)CC2)CN1C1CCCCC1 (centres undefined)	none (no result: NR3A LBD binder, Arrestin-AP2 inh)
O=C(CSc1nc2ccccc2s1)N1c2ccccc2Sc2ccccc21	none
CCCN1C(=O)/C(=C/c2c(N3CCNC(=O)C3CC(=O)OCC)nc3c(C)cccn3c2=O)SC1=S (centres undefined)	H9c2 protect 63
COc1ccc(/C=C/c2nc(N)nc(-c3ccccc3O)n2)cc1	NR3A LBD binder 72
C[C@@H]1CN([C@@H](C)CO)C(=O)c2cc(Br)cnc2O[C@H]1CN(C)C(=O)c1ccncc1	none (no result: NR3A LBD binder, Arrestin-AP2 inh)
CN(C(=O)c1cccc(NC(=O)Cc2ccc(NC(=O)C3CCN(C(=O)c4ccccc4)CC3)cc2)c1)C1CCCCC1	none
Cc1ccc(C2CC2C(=O)NNC(=S)Nc2ccc(Cl)cc2)cc1 (centres undefined)	NR3A LBD binder 12
CCNC(=S)Nc1ccc(Oc2ccccc2)cc1	none

Source: PubChem
